From ChEMBL document CHEMBL3860031, “Design, synthesis and antitrypanosomal activity of some nitrofurazone 1,2,4-triazolic bioisosteric analogues” (Eur J Med Chem, 2016) come the findings set out here.

The subject of one series is Trypanosoma cruzi. Nature of the series: Antitrypanosomal activity against amastigote stage of Trypanosoma cruzi Y infected in human U2OS cells after 96 hrs by Draq5 staining-based high content screening assay. It is filed as functional, cell-based. The method in brief: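 U2OS cells (700/well, high glucose DMEM + 10% heat-inactivated FBS) seeded and incubated 24 h at 37 °C/5% CO2. Infected next day with 2800 Y strain trypomastigotes from LLC-MK2 cultures in low glucose DMEM + 2% FBS. Compounds added on day 3 as 15-point 2-fold dilutions, 1% DMSO final, top 200 µM. After 96 h, fixed in 4% paraformaldehyde, 5 µM Draq5 stain, imaged. Infection ratio normalized to infected/uninfected DMSO controls. EC50 from sigmoidal variable-slope fit. Duplicate wells, three independent experiments.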

Series [1] in a line: Selectivity index, ratio of CC50 for human U2OS cells infected with amastigote stage of Trypanosoma cruzi Y to EC50 for amastigote stage of Trypanosoma cruzi Y. It is filed as toxicity, cell-based. Particulars: U2OS cells infected with Trypanosoma cruzi Y amastigotes, read-out: Ratio CC50/EC50. The essentials: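 S.I. = CC50/EC50 from the infected U2OS high-content assay. When CC50 could not be calculated, S.I. = highest tested concentration/EC50.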

Series [2] in a line: Cytotoxicity against non-infected human U2OS cells assessed as decrease in number of cells after 96 hrs by Draq5 staining-based high content screening assay. It is filed as toxicity, cell-based. The essentials:
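Separate plate with non-infected U2OS cells (700/well, DMEM + 10% FBS) and compounds in 15-point 2-fold dilutions, top 200 µM, 1% DMSO final. After 96 h, fixed with 4% paraformaldehyde, stained with 5 µM Draq5, cells counted by imaging. CC50 from sigmoidal variable-slope curve fitting.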

Series [3] is described as follows: Cytotoxicity against human U2OS cells infected with amastigote stage of Trypanosoma cruzi Y assessed as decrease in number of cells after 96 hrs by Draq5 staining-based high content screening assay. Particulars: U2OS cells infected with Trypanosoma cruzi Y amastigotes. The format is toxicity, cell-based. The method in brief:
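Run on the same infected U2OS plates as the antiparasitic read (700 cells/well, 2800 Y strain trypomastigotes, compounds from day 3, 15-point 2-fold dilutions, top 200 µM, 1% DMSO final). Cells fixed after 96 h with 4% paraformaldehyde and stained with 5 µM Draq5. Total cell count compared with DMSO-treated infected controls. CC50 = concentration giving 50% cell number, from sigmoidal variable-slope fit. Three independent experiments.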

As a reminder, the EC50 is the concentration at which the effect is half-maximal. The term Emax denotes the greatest response seen or fitted, relative to the assay's reference. Turning to `NC(=S)NN=C(Cn1cnc([N+](=O)[O-])n1)c1ccc(F)cc1F`, in the series with Trypanosoma cruzi, the EC50 was 21.6 µM and the Emax is 92.8%. In addition, the selectivity ratio in series [1] was over 9.27. For the same molecule, the Activity result in series [2] was “Non-Toxic”.
On to `O=C(Cn1ccnc1[N+](=O)[O-])NCc1ccccc1` [BENZNIDAZOLE], for which, in the series on Trypanosoma cruzi, a half-maximal effect (EC50) was put at 3.96 µM and the maximal response (Emax) was 104%. Besides, the selectivity ratio in series [1] was over 101.
In the series with Trypanosoma cruzi, `NC(=S)NN=C(Cn1cncn1)c1ccc(F)cc1F` returned an EC50 of 15.4 µM and an Emax of 95.2%. For the same molecule, the selectivity ratio in series [1] is over 13. Moreover, the Activity result in series [2] is “Non-Toxic”.
In the series with Trypanosoma cruzi, `NC(=O)NN=C(Cn1cnc([N+](=O)[O-])n1)c1ccc(F)cc1F` displayed an EC50 of 101 µM and an Emax of 95.2%. In series [1], the selectivity ratio is over 2. Besides, the Activity result in series [2] is “Non-Toxic”.
In the series on Trypanosoma cruzi, `NC(=O)NN=C(Cn1cncn1)c1ccc(F)cc1F` gave an EC50 of 63.1 µM and an Emax of 96.6%. Also, in series [1], the selectivity ratio is over 3.1. In addition, in series [2], the Activity result is “Non-Toxic”.
For `O=C(Cn1cnc([N+](=O)[O-])n1)c1ccc(F)cc1F`, in the series with Trypanosoma cruzi, the EC50 came to 5.53 µM and the Emax worked out at 87%. Further, in series [1], the selectivity ratio is over 36. In series [2], the Activity entry was “Non-Toxic”.
As for `O=C(Cn1cncn1)c1ccc(F)cc1F`, in the series with Trypanosoma cruzi, the midpoint of the response, the EC50, lay at 144 µM and the Emax stood at 68.7%. For the same molecule, in series [1], the selectivity ratio was over 1.4. In series [2], the Activity entry is on record as “Non-Toxic”.
A word on the CC50: it is the concentration giving 50% cytotoxicity. In the series on Trypanosoma cruzi, `CC1CS(=O)(=O)CCN1/N=C/c1ccc([N+](=O)[O-])o1` (stereo unspecified) [NIFURTIMOX] had an EC50 of 0.34 µM and an Emax of 102%. Besides, the CC50 at 96 h in series [3] turned out to be 26.8 µM. Further, in series [1], the selectivity ratio came out at 78.9.
